Screens (PubChem)
An excerpt weighted towards active compounds, which were near 2.3% of everything screened.
Rpn11 inh: Rpn11 (human) deubiquitinase inhibition; human 26S proteasome, Ub4-pepOG fluorescence polarization; 20S core pre-blocked with epoxomicin; inhibition, % at 20 µM; 360,000 tested, 0.59% active; AID 588493;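 active = inhibition at 20 µM, scaled to each plate's controls, above about 33%, limit read from the data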
SUMO1-SIM PPI: alters human SUMO1 binding to SIM partners; P63165; SUMO1 binding to a labelled peptide, TR-FRET, 1 h; inhibition, % at 20 µM; 360,000 tested, 0.33% active; AID 602429; in the data active = inhibition above about 37%
Target sequence (P63165 whole entry, looked up): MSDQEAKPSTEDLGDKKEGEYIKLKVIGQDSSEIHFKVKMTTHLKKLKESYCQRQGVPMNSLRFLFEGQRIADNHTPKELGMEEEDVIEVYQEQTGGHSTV
DNMT1 inh: DNMT1 (human) enzyme inhibition | P26358 | DNMT1 molecular beacon, Hinp1I cleavage, fluorescence | inhibition (reported as % activation of signal), % at 10 µM | 360,000 tested, 0.83% active; in the data active = inhibition above about 50%
MT1-MMP act inh: inhibitors of human MT1-MMP activation; P50281; HT1080 RFP-PRO-GFP cells, GFP/RFP ratio fluorescence, overnight; percent of plate control window, DMSO zero; GFP/RFP ratio change, % at 20 µM; 360,000 tested, 0.061% active; AID 651647;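 active = GFP/RFP ratio change of at least 30% with cell ATP level not reduced by more than half and red fluorescence within 50% of control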
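Assay system: HT1080 RFP-PRO-GFP cells. Benchmarks: DMSO vehicle wells and RFP-L50D-GFP reporter cell wells. Times: overnight cell settling, then overnight compound exposure, 37 °C, 5% CO2. Compound: 20 µM single dose, 1% DMSO. Read-out basis: GFP/RFP fluorescence ratio.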
CSN deneddyl inh: CSN deneddylation inhibition | Q92905 | Purified CSN, SCF-Nedd8-OG deneddylation, fluorescence polarization | inhibition, % at 12.5 µM | 360,000 tested, 0.38% active | AID 651999;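 active = pattern-corrected inhibition above about 35%, with an unprinted fluorescence ratio check between 0.5 and 1.5, limit read from the data, passing the limit was not always enough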;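 also: 0% = enzyme with substrate and 100% = substrate without enzyme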
Target sequence (Q92905 whole entry, looked up, one chain of several): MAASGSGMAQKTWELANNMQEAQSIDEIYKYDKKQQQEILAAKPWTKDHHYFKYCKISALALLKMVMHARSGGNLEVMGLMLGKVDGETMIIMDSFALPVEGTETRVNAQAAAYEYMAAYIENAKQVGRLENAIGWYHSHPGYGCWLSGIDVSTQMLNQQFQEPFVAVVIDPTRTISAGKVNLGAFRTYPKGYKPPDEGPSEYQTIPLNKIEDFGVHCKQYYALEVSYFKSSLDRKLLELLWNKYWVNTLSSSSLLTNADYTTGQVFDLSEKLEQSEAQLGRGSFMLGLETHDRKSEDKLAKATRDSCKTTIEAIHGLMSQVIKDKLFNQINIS
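assay system = purified human Csn5 enzyme expressed in HEK293T cells | amount = 0.24 nM enzyme | buffer or medium = Tris/NaCl/DTT buffer, pH 7.5 | reagent = 10 nM SCFSkp2-Nedd8OG | compound = one concentration, 12.5 µM, 0.25% DMSO | times = 90 min reaction at room temperature | signal = FP | read-out basis = % inhibition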
SKN-1 block: blocks SKN-1 activity in C. elegans. C. elegans VP596 Pgst-4::GFP/RFP ratio, acrylamide-induced, 24 h. inhibition, % at 21.8 µM. 360,000 tested, 0.49% active. AID 624304;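 active = interference check ratio from 0.5 to 1.5 plus GFP to RFP signal ratio inhibition reaching or exceeding a fixed threshold, cut at about 30% in these data, passing the limit was not always enough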
Starred values were filed as active, the others as inactive; / = no result shown.

SMILES	Rpn11 inh	SUMO1-SIM PPI	DNMT1 inh	MT1-MMP act inh	CSN deneddyl inh	SKN-1 block
COc1ccc(-c2csc(NC(=O)CCNC(=O)c3ccco3)n2)cc1OC	-6	6	-3	-2	2	11
C#CCSc1ncc(-c2ccccc2)cn1	-5	0	-4	5	-1	90*
Nc1nc(=S)c2ncn(C3OC(CO)C(O)C3O)c2[nH]1 (stereo unspecified)	12	19	80*	-6	32	-2
CCn1c(SCC(=O)Nc2ccc(NC(=O)c3cccs3)cc2)nnc1-c1cccnc1	0	-2	7	-4	3	35*
COc1ccc(C2CC(c3ccccc3O)=NN2c2ccccc2)cc1 (stereo unspecified)	0	4	4	6	2	-2
O=C(NC1CC1)c1cc(-c2ccc(Br)cc2)nc2ccccc12	8	-8	0	-7	-1	36*
CN1OC[C@@H]2CN(S(=O)(=O)c3cccc4ccccc34)[C@H](c3ccc(-c4cccnc4)cc3)C[C@@H]21	2	-5	-1	-1	5	4
O=C(O)CN1C(=O)/C(=C\c2cc(Br)ccc2OCc2ccccc2F)SC1=S	3	16	22	-4	30	2
NC(=O)C1CCN(c2oc(-c3ccccc3F)nc2S(=O)(=O)c2ccc(Cl)cc2)CC1	-4	-3	3	1	-1	38*
CCc1nc2ccc(C(=O)Nc3ccc(OC)c(OC)c3)cn2c1N(C)CCC(C)C	2	8	-16	2	1	-5
COc1ccc(-c2ccc3[nH]c4c(c3c2)CCN2C(=O)[C@@H]([C@H](C)O)[C@@H](N(C)C(=O)Nc3cc(Cl)cc(Cl)c3)C[C@@H]42)cc1	7	5	-32	-11	2	6
c1cncc(-c2nc3ccccc3s2)c1	-5	48*	2	1	-1	11
CCOC(=O)C1CCN(C(c2cc3ccc(C)c(C)c3[nH]c2=O)c2nnnn2C2CCCCC2)CC1 (stereo unspecified)	31*	-6	-8	-21	3	10
CC1(Cc2ccc(C(F)(F)F)nc2)C(=O)Nc2cc(-c3ccccc3Cl)ccc21 (stereo unspecified)	11	0	17	-7	-1	5
COc1ccc(/C=N/n2cnc3c([nH]c4ccc(C)cc43)c2=O)cc1CN1CCCC1	5	-15	8	2	6	1
COc1cc(Nc2ccn3nc(-c4ccccc4Cl)cc3n2)cc(OC)c1OC	5	5	-46	-9	0	22
CCN1C(=O)/C(=C2\C=Cc3cc(C)ccc3N2CC)OC1=S	-5	-33	1	-2	-3	35*
CNC(=O)c1c(NC(=O)c2ccc(N3C(=O)CCC3=O)cc2)sc2c1CCC(C)C2 (stereo unspecified)	2	-17	1	-2	5	41*
COc1cc2oc(=O)cc(CN3CCOCC3)c2cc1Cl	6	-7	-6	-2	118*	1
Oc1ccc(N=Nc2n[nH]c(-c3ccccc3)n2)cc1	8	-48	2	4	1	2
O=C(Nc1ccc2c(c1)OCO2)C1Cc2c(-c3ccc4c(c3)OCO4)ccnc2O1 (stereo unspecified)	-4	7	-3	-5	-2	15
c1ccc(-c2ccc(OCCCNC3CCCC3)cc2)cc1	-3	-3	2	-3	-8	55*
CSc1ccc(/C=N/N2CCN(Cc3ccc(Cl)cc3)CC2)cc1	0	-3	3	3	5	55*
CN(CCc1ccccc1)c1cc2c(c3c1ccn3C)C1CCC2C1 (stereo unspecified)	10	2	7	-2	4	14
CN(C)CCNc1ncnc2c1sc1nc(N3CCCC3)c3c(c12)CC(C)(C)OC3	5	11	-8	8	0	50*
SMILES	Rpn11 inh	SUMO1-SIM PPI	DNMT1 inh	MT1-MMP act inh	CSN deneddyl inh	SKN-1 block
CCCC(C(=O)O)N1C(=O)/C(=C/c2cccn2C)SC1=S (stereo unspecified)	/	-28	14	-28	89*	18
c1coc(-c2nnc(-c3ccco3)nn2)c1	-19	92*	116*	-2	43	-6
CN(C)c1ccc(/C=N/NC2=NS(=O)(=O)c3ccccc32)cc1	17	-20	2	-3	7	39*
O=C1/C(=C/c2ccco2)SC(=S)N1c1cccnc1	/	107*	99*	4	62	13
COc1ccc(NC(=O)C2(C)CCN2CC2CCCCC2)cc1OC (stereo unspecified)	1	0	0	2	-3	13
COC(=O)C[C@H]1CC[C@H](NC(=O)Nc2ccccc2F)[C@@H](CO)O1	/	2	/	-5	-2	-8
O=C(COC(=O)c1cc(=O)c2ccccc2o1)NCc1ccccc1	0	1	2	0	1	3
O=C(N/N=C/c1cc(Br)ccc1O)c1ccncc1	36	-4	0	-3	9	4
CCc1nc2ccc(C(=O)NCc3cccs3)cn2c1N(CC)Cc1cccc(Br)c1	0	-4	-9	-5	-2	23
COC(=O)/C(C#N)=C/c1c(N2CCN(c3ccc(OC)cc3)CC2)nc2c(C)cccn2c1=O	-5	-14	-3	-7	16	2
O=C(Cc1cccs1)N(Cc1ccco1)C1(C(=O)NC2CCCCC2)CCCCC1	1	-1	0	-12	-2	0
CC(C)(C)N=C1NN=C(c2ccc(Cl)cc2)CS1	-2	-4	-7	5	-3	51*
COC(=O)c1cc(C(=O)OCC(=O)c2ccc3c(c2)NC(=O)CO3)cc([N+](=O)[O-])c1	-1	-21	-10	-3	70*	-2
N#Cc1ccc(-c2ccco2)nc1SCC(=O)c1ccc(Cl)cc1	48*	-10	0	-113	24	-5
Cn1c(=O)n(C)c2cc(CNC(=O)[C@H]3O[C@@H](n4ccc(=O)[nH]c4=O)[C@H](O)[C@@H]3O)ccc21	-6	1	-1	-1	0	10
Clc1ccc(CSc2nccn2Cc2ccccc2)cc1	-9	5	-7	-7	0	38*
COc1cccc(C(=O)Nc2cccc(C(=O)NC3=NN(c4c(Cl)cc(Cl)cc4Cl)C(=O)C3)c2)c1	15	44*	7	-3	13	9
C/C(=N\NS(=O)(=O)c1ccc(Cl)c([N+](=O)[O-])c1)c1ccc(C)o1	5	-3	23	15	2	-6
CCCCN(C(=O)c1cc(-c2ccco2)nc2ccccc12)c1c(N)n(CCC)c(=O)[nH]c1=O	-15	3	53*	-2	31	1
